Results reported in ChEMBL document CHEMBL4699539, “Dual antagonists of α5β1/αvβ1 integrin for airway hyperresponsiveness” (Bioorg Med Chem Lett, 2020).
Calls of active or inactive are those of the source. No cut-off for these calls is given here.

Key:
[1] = target: Integrin alpha-V/beta-6 (Homo sapiens, UniProt P06756+P18564); test: Inhibition of alphavbeta6 integrin (unknown origin) by solid phase binding assay; format: protein-complex assay
[2] = target: Integrin alpha-V/beta-5 (Homo sapiens, UniProt P06756+P18084); test: Inhibition of alphavbeta5 integrin (unknown origin) by solid phase binding assay; format: protein-complex assay
Integrin alpha-V/beta-5, sequence (P06756 31-889 limits assumed): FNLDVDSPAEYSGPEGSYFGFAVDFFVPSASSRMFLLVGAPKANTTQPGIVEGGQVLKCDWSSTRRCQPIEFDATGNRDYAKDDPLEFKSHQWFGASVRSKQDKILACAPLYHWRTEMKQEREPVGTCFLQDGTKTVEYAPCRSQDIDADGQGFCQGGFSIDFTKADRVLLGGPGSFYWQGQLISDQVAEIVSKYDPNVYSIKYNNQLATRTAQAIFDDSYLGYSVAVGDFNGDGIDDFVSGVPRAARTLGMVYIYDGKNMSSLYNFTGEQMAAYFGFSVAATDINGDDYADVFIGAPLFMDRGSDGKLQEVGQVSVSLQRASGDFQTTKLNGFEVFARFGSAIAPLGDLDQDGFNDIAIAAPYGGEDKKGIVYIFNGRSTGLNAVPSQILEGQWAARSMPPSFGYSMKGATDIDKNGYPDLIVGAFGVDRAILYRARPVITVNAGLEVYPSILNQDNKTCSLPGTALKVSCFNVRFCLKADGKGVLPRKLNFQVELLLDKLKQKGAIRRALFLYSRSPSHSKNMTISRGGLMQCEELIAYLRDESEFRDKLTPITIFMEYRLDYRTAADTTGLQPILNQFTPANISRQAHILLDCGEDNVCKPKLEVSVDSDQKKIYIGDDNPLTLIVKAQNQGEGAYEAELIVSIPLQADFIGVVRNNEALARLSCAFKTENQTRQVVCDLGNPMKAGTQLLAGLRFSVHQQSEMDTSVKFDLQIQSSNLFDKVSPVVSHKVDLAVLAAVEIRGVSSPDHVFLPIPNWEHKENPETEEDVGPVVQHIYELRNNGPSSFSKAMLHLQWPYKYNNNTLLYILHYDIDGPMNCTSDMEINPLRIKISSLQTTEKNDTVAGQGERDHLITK
Integrin alpha-V/beta-5, sequence (P06756 891-1048 limits assumed): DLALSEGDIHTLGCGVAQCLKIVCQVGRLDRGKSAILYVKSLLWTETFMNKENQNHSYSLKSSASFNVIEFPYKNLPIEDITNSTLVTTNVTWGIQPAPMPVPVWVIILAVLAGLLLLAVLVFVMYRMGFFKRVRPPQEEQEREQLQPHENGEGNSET
Integrin alpha-V/beta-5, sequence (P18084 24-799 limits assumed): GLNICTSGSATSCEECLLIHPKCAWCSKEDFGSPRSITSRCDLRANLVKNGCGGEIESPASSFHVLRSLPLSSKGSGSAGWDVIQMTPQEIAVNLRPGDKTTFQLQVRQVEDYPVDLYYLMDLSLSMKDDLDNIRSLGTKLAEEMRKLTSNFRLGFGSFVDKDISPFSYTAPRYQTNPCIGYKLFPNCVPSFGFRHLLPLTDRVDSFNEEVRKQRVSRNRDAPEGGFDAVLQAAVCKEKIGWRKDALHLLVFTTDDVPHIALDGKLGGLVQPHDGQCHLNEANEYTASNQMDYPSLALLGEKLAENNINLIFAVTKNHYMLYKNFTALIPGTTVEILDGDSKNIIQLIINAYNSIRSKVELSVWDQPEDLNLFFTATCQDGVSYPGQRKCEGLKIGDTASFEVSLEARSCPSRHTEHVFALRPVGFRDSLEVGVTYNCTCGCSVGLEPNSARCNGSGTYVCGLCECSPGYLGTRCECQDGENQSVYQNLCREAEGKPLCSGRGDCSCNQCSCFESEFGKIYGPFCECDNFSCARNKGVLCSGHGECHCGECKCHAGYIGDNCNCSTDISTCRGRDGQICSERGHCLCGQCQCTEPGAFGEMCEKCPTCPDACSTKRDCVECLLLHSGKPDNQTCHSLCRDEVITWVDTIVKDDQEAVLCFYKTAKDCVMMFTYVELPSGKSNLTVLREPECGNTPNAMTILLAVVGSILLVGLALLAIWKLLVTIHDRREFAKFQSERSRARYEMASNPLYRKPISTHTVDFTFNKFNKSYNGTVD

[3] = target: T1, Integrin alpha-V/beta-3 (Homo sapiens, UniProt P05106+P06756); test: Inhibition of alphavbeta3 integrin (unknown origin) by solid phase binding assay; format: protein-complex assay
[4] = target: T2, Integrin alpha-V/beta-1 (Homo sapiens, UniProt P05556+P06756); test: Inhibition of alphavbeta1 integrin (unknown origin) by solid phase binding assay; format: protein-complex assay
[5] = target: Integrin alpha-4/beta-1 (Homo sapiens, UniProt P05556+P13612); test: Inhibition of alpha4beta1 integrin (unknown origin) by solid phase binding assay; format: protein-complex assay
Integrin alpha-4/beta-1, sequence (P05556 whole entry): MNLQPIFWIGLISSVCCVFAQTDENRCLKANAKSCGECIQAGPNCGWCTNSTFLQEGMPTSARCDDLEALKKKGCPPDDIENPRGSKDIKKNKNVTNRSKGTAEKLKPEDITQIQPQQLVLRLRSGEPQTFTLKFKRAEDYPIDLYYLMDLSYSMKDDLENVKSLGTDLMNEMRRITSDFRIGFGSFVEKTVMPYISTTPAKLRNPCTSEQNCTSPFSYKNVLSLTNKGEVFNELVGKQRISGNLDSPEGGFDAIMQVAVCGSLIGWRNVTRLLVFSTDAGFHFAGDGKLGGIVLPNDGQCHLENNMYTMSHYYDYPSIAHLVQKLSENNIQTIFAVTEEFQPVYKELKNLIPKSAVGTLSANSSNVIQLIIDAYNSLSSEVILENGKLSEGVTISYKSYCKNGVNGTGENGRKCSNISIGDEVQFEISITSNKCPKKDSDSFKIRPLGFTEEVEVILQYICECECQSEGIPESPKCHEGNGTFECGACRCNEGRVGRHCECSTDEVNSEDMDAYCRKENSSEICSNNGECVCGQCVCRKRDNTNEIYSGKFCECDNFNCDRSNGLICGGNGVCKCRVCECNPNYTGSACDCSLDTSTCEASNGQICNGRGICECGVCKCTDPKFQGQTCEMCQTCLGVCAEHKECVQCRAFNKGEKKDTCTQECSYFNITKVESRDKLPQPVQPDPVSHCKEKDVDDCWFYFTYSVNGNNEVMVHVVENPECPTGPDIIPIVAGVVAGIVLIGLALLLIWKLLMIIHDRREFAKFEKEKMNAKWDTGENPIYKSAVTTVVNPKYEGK
Integrin alpha-4/beta-1, sequence (P13612 whole entry): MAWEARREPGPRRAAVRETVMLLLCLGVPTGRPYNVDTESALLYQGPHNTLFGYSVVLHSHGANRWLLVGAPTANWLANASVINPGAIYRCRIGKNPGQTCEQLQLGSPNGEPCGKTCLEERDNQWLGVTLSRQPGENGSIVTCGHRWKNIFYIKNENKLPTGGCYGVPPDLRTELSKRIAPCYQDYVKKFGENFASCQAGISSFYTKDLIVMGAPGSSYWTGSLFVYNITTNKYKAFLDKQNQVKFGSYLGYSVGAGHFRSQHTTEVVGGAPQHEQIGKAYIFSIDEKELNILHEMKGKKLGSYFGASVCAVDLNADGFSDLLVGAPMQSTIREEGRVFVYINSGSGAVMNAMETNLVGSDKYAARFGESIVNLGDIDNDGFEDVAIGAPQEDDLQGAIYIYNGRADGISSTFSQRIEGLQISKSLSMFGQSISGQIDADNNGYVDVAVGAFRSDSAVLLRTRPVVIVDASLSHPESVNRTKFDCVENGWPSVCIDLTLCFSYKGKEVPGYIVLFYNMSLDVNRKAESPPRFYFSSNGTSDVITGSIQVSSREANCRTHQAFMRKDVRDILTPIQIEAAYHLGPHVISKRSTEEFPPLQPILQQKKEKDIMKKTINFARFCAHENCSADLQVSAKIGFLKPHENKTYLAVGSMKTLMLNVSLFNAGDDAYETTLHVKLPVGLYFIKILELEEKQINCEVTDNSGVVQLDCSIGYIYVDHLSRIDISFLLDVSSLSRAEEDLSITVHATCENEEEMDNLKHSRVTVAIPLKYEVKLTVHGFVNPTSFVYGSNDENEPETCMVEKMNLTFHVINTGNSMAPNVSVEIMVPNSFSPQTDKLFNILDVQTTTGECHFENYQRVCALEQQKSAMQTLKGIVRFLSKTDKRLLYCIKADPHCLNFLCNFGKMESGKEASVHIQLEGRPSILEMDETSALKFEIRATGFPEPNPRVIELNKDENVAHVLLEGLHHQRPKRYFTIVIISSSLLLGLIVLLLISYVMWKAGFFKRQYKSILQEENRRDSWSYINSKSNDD

[6] = target: Integrin alpha-V/beta-8 (Homo sapiens, UniProt P06756+P26012); test: Inhibition of alphavbeta8 integrin (unknown origin) by solid phase binding assay; format: protein-complex assay
Integrin alpha-V/beta-8, sequence (P06756 31-889 limits assumed): as the sequence (P06756 31-889 limits assumed) above
Integrin alpha-V/beta-8, sequence (P06756 891-1048 limits assumed): as the sequence (P06756 891-1048 limits assumed) above
Integrin alpha-V/beta-8, sequence (P26012 43-769 limits assumed): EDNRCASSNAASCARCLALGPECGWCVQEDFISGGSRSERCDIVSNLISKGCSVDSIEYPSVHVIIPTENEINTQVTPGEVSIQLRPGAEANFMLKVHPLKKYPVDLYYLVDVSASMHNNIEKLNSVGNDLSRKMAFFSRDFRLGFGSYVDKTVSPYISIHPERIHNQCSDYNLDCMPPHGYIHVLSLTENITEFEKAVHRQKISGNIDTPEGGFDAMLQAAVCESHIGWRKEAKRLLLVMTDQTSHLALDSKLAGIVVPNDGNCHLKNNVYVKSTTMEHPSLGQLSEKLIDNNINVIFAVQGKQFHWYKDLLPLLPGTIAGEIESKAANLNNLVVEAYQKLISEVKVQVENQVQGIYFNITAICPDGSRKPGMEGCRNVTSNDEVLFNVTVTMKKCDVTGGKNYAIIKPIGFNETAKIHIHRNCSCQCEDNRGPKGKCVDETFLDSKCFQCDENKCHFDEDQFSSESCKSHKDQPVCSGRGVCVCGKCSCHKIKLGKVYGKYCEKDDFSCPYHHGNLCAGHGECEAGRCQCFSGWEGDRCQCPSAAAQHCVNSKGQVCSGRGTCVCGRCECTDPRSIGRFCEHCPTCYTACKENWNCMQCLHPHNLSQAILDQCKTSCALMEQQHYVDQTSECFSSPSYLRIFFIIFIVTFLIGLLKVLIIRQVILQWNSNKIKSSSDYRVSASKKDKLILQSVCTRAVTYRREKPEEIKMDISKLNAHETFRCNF

[7] = target: T3, Integrin alpha-5/beta-1 (Homo sapiens, UniProt P05556+P08648); test: Inhibition of alpha5beta1 integrin (unknown origin) by solid phase binding assay; format: protein-complex assay
[8] = target: T3, Integrin alpha-5/beta-1; test: Inhibition of alpha5beta1 integrin in human SW480 cells assessed as inhibition of cell adhesion to fibronectin incubated for 60 mins by crystal violet staining based analysis
Summary of the method: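 Adhesion of SW480 cells plated on fibronectin coated at 0.3 µg/ml, used to measure α5β1-mediated attachment. IC50 values are means ± S.D., n = 3 or higher.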

[9] = target: T2, Integrin alpha-V/beta-1; test: Inhibition of alphavbeta1 integrin (unknown origin) expressed in CHO cells assessed as inhibition of cell adhesion to fibronectin incubated for 60 mins by crystal violet staining based analysis
Summary of the method: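 Adhesion of CHOαv cells to fibronectin coated at 0.3 µg/ml, used to measure αvβ1-mediated attachment. IC50 values are means ± S.D., n = 3 or higher.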

[10] = target: T1, Integrin alpha-V/beta-3; test: Inhibition of alphavbeta3 integrin (unknown origin) expressed in human SW480 cells transfected with human beta3 assessed as inhibition of cell adhesion to fibrinogen incubated for 60 mins by crystal violet staining based analysis
Summary of the method: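 SW480 cells transfected with human β3, allowed to adhere to fibrinogen coated at 1 µg/ml, used to measure αvβ3-mediated attachment. IC50 values are means ± S.D., n = 3 or higher.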

[11] = species on record: Mus musculus; test: Antagonist activity at alpha5beta1 integrin/alphavbeta1 integrin in mouse tracheal rings assessed as inhibition of methacholine-induced airway hyperresponsiveness at 100 nM incubated with compound for 1 hr in presence of methacholine; format: tissue-based; settings: Trachea, filed as antagonist
Summary of the method: (§1)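 Wild-type mouse tracheal rings incubated 12 h with IL-13 (100 ng/mL), then 1 h with compound or vehicle. Force generated was measured in response to a range of methacholine concentrations. Negative-control rings received no IL-13. n=3 rings per group; statistics by repeated measures of variance.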

[12] = species on record: Mus musculus; test: Antagonist activity at alpha5beta1 integrin/alphavbeta1 integrin in mouse tracheal rings assessed as inhibition of methacholine-induced airway hyperresponsiveness at 100 nM pretreated with IL-13 for 12 hrs followed by incubation with compound for 1 hr in presence of methacholine; format: tissue-based; settings: Trachea, filed as antagonist; summary of the method: as §1
[13] = species on record: Homo sapiens; test: Selectivity index, ratio of IC50 for alphavbeta3 integrin (unknown origin) to IC50 for alpha4beta1 integrin (unknown origin) by solid phase binding assay
[14] = Apparent permeability of the compound across apical to basolateral side in human Caco-2 cells; format: ADME, cell-based
[15] = Apparent permeability of the compound across basolateral to apical side in human Caco-2 cells; format: ADME, cell-based

IC50 [8]	IC50 [9]	IC50 [10]	SMILES	IC50 [1]	IC50 [2]	IC50 [3]	IC50 [4]	IC50 [5]	IC50 [6]	IC50 [7]	further results
500 nM	0.8 nM		N=C(N)NCCCCCNC(=O)NC[C@H](NC(=O)[C@@H]1CCCN1S(=O)(=O)c1ccccc1)C(=O)O								
9700 nM	4 nM	> 100000 nM	N=C(N)NCCCCNC(=O)NC[C@H](NC(=O)[C@@H]1CCCN1S(=O)(=O)c1ccccc1)C(=O)O								
830 nM	316 nM	10000 nM	N=C(N)NCCCCCC(=O)NC[C@H](NC(=O)[C@@H]1CCCN1S(=O)(=O)c1ccccc1)C(=O)O								
50 nM	158 nM	6500 nM	N=C(N)Nc1cccc(C(=O)NNC(=O)NC[C@H](NC(=O)[C@@H]2CCCN2S(=O)(=O)c2ccccc2)C(=O)O)c1								
900 nM	0.9 nM	15000 nM	N=C(N)NCCCCCCNC(=O)NC[C@H](NC(=O)[C@@H]1CCCN1S(=O)(=O)c1ccccc1)C(=O)O								
> 10000 nM	0.5 nM	> 10000 nM	N=C(N)NCCCCC(=O)Nc1ccc(C[C@H](NC(=O)[C@@H]2CCCN2S(=O)(=O)c2ccccc2)C(=O)O)cc1								

The next lines start with the compound.

SMILES	IC50 [8]	IC50 [9]	IC50 [10]	IC50 [1]	IC50 [2]	IC50 [3]	IC50 [4]	IC50 [5]	IC50 [6]	IC50 [7]	further results
N=C(N)Nc1cc(NC(=O)CNC(=O)C23CC4CC(CC(C4)C2)C3)cc(C(=O)NCC(=O)NC[C@H](NC(=O)[C@@H]2CCCN2S(=O)(=O)c2ccccc2)C(=O)O)c1				> 10000 nM	> 10000 nM	> 10000 nM	< 0.1 nM	136 nM	> 10000 nM	1.6 nM	
N=C(N)Nc1cccc(C(=O)NCC(=O)NC[C@H](NC(=O)[C@@H]2CCCN2S(=O)(=O)c2ccccc2)C(=O)O)c1		32 nM	1100 nM								inhibition [11]: Active; inhibition [12]: Active
N=C(N)Nc1cc(NC(=O)CCCC(=O)NC23CC4CC(CC(C4)C2)C3)cc(C(=O)NCC(=O)NC[C@H](NC(=O)[C@@H]2CCCN2S(=O)(=O)c2ccccc2)C(=O)O)c1				> 10000 nM	980 nM	> 10000 nM	0.3 nM	161 nM	> 10000 nM	1 nM	Ratio IC50 [13]: > 100
CCCCCCCC(=O)Nc1cc(NC(=N)N)cc(C(=O)NCC(=O)NC[C@H](NC(=O)[C@@H]2CCCN2S(=O)(=O)c2ccccc2)C(=O)O)c1	110 nM		16800 nM								
N=C(N)Nc1cc(NC(=O)CCCCNC(=O)C23CC4CC(CC(C4)C2)C3)cc(C(=O)NCC(=O)NC[C@H](NC(=O)[C@@H]2CCCN2S(=O)(=O)c2ccccc2)C(=O)O)c1				1870 nM	320 nM	> 10000 nM	< 0.1 nM	182 nM	6830 nM	0.7 nM	Ratio IC50 [13]: > 100
N=C(N)Nc1cc(NC(=O)CCCN)cc(C(=O)NCC(=O)NC[C@H](NC(=O)[C@@H]2CCCN2S(=O)(=O)c2ccccc2)C(=O)O)c1	32 nM		56000 nM								
N=C(N)Nc1cc(NC(=O)CCNC(=O)C23CC4CC(CC(C4)C2)C3)cc(C(=O)NCC(=O)NC[C@H](NC(=O)[C@@H]2CCCN2S(=O)(=O)c2ccccc2)C(=O)O)c1				> 10000 nM	> 10000 nM	> 10000 nM	< 0.1 nM	100 nM	> 10000 nM	1.4 nM	Ratio IC50 [13]: > 100
N=C(N)Nc1cc(NC(=O)CCCNC(=O)C23CC4CC(CC(C4)C2)C3)cc(C(=O)NCC(=O)NC[C@H](NC(=O)[C@@H]2CCCN2S(=O)(=O)c2ccccc2)C(=O)O)c1	2.6 nM	0.8 nM	8800 nM	2760 nM	3000 nM	> 10000 nM	0.14 nM	105 nM	> 10000 nM	0.8 nM	Papp [14]: 0.37 10^-6 cm/s; Papp [15]: 0.27 10^-6 cm/s; Ratio IC50 [13]: > 100
